According to ChEMBL document CHEMBL5653622 (Oncotarget, 2016):
Activity calls are given as the source filed them. The calls are words filed in the database; no cut-off is given here.

How the values were obtained:
[1] = Cmax in BALB/C mouse spleen at 10 mg/kg, po by LC/MS-MS analysis; assay type: ADME, organism-based
How it was run: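 Female BALB/c mice received a single 10mg/kg bolus i.v. or p.o. Plasma (and spleen homogenate) extracted with methanol containing internal standards. Concentrations were measured by LC/MS-MS and PK parameters calculated with modelling software.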

[2] = biological target: Mitogen-activated protein kinase 3 (Homo sapiens) (UniProt P27361); assay: Inhibition of human ERK1 assessed as remaining activity at 10 uM in presence of ATP by radiometric kinase assay relative to control
[3] = biological target: Ribosomal protein S6 kinase alpha-3 (Homo sapiens, UniProt P51812); assay: Inhibition of human RSK2 assessed as remaining activity at 10 uM in presence of ATP by radiometric kinase assay relative to control
[4] = biological target: Serine/threonine-protein kinase N2 (Homo sapiens) (UniProt Q16513); assay: Inhibition of human PRK2 assessed as remaining activity at 10 uM in presence of ATP by radiometric kinase assay relative to control
[5] = biological target: MAP kinase-interacting serine/threonine-protein kinase 2 (Homo sapiens) (UniProt Q9HBH9); assay: Inhibition of human MNK2 assessed as remaining activity at 10 uM in presence of ATP by radiometric kinase assay relative to control
[6] = biological target: Calcium/calmodulin-dependent protein kinase type 1 (Homo sapiens) (UniProt Q14012); assay: Inhibition of human CAMK1 assessed as remaining activity at 10 uM in presence of ATP by radiometric kinase assay relative to control
[7] = biological target: Serine/threonine-protein kinase TBK1 (Homo sapiens) (UniProt Q9UHD2); assay: Inhibition of human TBK1 assessed as remaining activity at 10 uM in presence of ATP by radiometric kinase assay relative to control
[8] = biological target: Homeodomain-interacting protein kinase 1 (Homo sapiens) (UniProt Q86Z02); assay: Inhibition of human HIPK1 assessed as remaining activity at 10 uM in presence of ATP by radiometric kinase assay relative to control
[9] = biological target: T1, Dual specificity protein kinase CLK2 (Homo sapiens, UniProt P49760); assay: Inhibition of human CLK2 assessed as remaining activity at 10 uM in presence of ATP by radiometric kinase assay relative to control
[10] = biological target: Mitogen-activated protein kinase kinase kinase 1 (Homo sapiens) (UniProt Q13233); assay: Inhibition of human MEKK1 assessed as remaining activity at 10 uM in presence of ATP by radiometric kinase assay relative to control
[11] = biological target: Mitogen-activated protein kinase kinase kinase 5 (Homo sapiens) (UniProt Q99683); assay: Inhibition of human ASK1 assessed as remaining activity at 10 uM in presence of ATP by radiometric kinase assay relative to control
[12] = biological target: Casein kinase I (Homo sapiens) (UniProt Q9HCP0+P78368+P48730+P49674+P48729); assay: Inhibition of human CK1 assessed as remaining activity at 10 uM in presence of ATP by radiometric kinase assay relative to control; assay type: protein assay
[13] = biological target: Tyrosine-protein kinase CSK (Homo sapiens) (UniProt P41240); assay: Inhibition of human CSK assessed as remaining activity at 10 uM in presence of ATP by radiometric kinase assay relative to control
[14] = biological target: Ephrin type-B receptor 1 (Homo sapiens) (UniProt P54762); assay: Inhibition of human EPH-B1 assessed as remaining activity at 10 uM in presence of ATP by radiometric kinase assay relative to control
[15] = biological target: Interleukin-1 receptor-associated kinase 4 (Homo sapiens) (UniProt Q9NWZ3); assay: Inhibition of human IRAK4 assessed as remaining activity at 10 uM in presence of ATP by radiometric kinase assay relative to control
[16] = biological target: Tyrosine-protein kinase Lck (Homo sapiens) (UniProt P06239); assay: Inhibition of human Lck assessed as remaining activity at 10 uM in presence of ATP by radiometric kinase assay relative to control
[17] = biological target: Ribosomal protein S6 kinase alpha-1 (Homo sapiens, UniProt Q15418); assay: Inhibition of human RSK1 at 10 uM in presence of ATP by radiometric kinase assay relative to control
[18] = biological target: T1, Dual specificity protein kinase CLK2; assay: Inhibition of human CLK2 at 10 uM in presence of ATP by radiometric kinase assay relative to control
[19] = biological target: Vascular endothelial growth factor receptor 1 (Homo sapiens, UniProt P17948); assay: Inhibition of VEGFR1 (unknown origin) by FRET based Z-LYTE kinase assay
[20] = biological target: NUAK family SNF1-like kinase 1 (Homo sapiens, UniProt O60285); assay: Inhibition of human NUAK1 by FRET based Z-LYTE kinase assay
HT-29 = assay: Induction of cell cycle arrest in human HT-29 cells assessed as decrease in accumulation of cells at G0/G1 phase at 1 to 5 uM incubated for 24 hrs by BrdU and PI staining based flow cytometry analysis; assay type: functional; settings: dose 1-5 µM
How it was run: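 HT29 cells exposed for 24h, stained with bromodeoxyuridine and propidium iodide, and cell-cycle distribution measured by flow cytometry.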

Mus musculus [21] = assay: In vivo inhibition of CHK1 in CRTac:Ncr-Fox1 mouse xenografted with human HT-29 cells assessed as reduction of phosphorylation of CDK1 on Y15 at 100 mg/kg, po administered for 24 hrs by Western blotting analysis; assay type: functional, organism-based
How it was run: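 HT29 s.c. xenografts in female athymic nude mice. Single gemcitabine dose 100mg/kg i.v. on day 0, then one inhibitor dose 50 or 100mg/kg p.o. (DPTW vehicle) 24h later. Tumors taken 24h after the last dose, western blotted, and signals quantified by normalizing to GAPDH.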

Mus musculus [22] = assay: In vivo inhibition of CHK1 in CRTac:Ncr-Fox1 athymic mouse xenografted with human Calu-6 cells assessed as enhanced phosphorylation of CHK1 on S345 at 150 mg/kg, po in presence of gemcitabine and carboplatin by Western blotting analysis; assay type: functional, organism-based
How it was run: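 Female CRTac:Ncr-Fox1(nu) athymic mice carried s.c. Calu6 xenografts. Tumors were taken 6h after the last inhibitor dose, lysed in CHAPS buffer, and immunoblotted with GAPDH as loading control.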

[23] = Toxicity in Emu-Myc driven transgenic mouse transplant model of B-cell lymphoma assessed as reduction in weight of the inguinal lymph nodes at 150 mg/kg, po administered for 9 days; assay type: organism-based; settings: in vivo, 216 h, time 9 day

T1 sequence (P49760 whole entry, looked up): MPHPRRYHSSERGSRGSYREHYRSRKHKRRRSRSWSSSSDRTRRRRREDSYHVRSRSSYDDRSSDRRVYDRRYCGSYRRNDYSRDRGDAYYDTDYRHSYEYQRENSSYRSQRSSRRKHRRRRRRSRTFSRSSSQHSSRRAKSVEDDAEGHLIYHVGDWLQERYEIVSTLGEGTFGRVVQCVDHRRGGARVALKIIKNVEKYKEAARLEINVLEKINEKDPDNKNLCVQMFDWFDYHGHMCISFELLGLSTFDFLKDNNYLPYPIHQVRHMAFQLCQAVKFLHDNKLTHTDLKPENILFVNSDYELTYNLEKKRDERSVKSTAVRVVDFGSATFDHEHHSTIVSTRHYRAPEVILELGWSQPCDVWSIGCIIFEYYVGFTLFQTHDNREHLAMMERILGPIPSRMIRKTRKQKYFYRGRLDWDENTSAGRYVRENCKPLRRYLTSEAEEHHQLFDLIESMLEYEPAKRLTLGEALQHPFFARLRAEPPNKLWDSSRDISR
Chain of Vascular endothelial growth factor receptor 1 (P17948 whole entry): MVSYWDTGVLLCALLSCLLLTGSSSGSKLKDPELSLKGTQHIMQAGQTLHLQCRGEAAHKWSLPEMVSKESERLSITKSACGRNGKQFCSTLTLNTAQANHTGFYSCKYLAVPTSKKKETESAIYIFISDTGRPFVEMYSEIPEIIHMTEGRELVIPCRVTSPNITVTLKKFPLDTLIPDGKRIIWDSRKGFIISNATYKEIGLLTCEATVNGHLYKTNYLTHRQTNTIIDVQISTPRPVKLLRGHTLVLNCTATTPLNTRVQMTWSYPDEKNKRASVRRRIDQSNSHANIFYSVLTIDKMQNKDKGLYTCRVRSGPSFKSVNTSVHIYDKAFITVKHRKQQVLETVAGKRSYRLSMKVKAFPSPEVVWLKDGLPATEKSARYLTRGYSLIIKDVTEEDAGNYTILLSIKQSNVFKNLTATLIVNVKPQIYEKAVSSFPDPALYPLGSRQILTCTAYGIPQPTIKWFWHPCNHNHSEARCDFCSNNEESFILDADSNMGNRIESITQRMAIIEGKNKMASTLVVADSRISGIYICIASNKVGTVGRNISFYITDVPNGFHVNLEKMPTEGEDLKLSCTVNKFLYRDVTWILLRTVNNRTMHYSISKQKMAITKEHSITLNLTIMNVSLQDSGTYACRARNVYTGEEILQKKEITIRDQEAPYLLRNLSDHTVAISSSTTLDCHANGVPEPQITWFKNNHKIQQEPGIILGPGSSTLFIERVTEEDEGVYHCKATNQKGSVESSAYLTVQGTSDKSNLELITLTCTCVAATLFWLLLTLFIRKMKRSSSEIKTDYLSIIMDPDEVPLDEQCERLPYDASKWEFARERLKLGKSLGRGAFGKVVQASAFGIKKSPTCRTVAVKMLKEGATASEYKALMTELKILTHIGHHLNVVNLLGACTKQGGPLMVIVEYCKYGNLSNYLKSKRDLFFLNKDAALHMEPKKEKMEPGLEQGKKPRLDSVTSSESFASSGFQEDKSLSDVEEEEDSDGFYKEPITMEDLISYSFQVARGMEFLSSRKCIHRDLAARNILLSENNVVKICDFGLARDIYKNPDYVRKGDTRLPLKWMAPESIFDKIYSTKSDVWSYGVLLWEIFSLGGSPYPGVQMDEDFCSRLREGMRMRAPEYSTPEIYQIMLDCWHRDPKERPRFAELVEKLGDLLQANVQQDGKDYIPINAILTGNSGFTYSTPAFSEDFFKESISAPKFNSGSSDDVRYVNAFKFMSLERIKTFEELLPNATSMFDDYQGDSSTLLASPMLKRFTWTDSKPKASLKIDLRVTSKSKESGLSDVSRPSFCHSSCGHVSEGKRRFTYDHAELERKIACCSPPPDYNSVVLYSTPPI
Chain of Mitogen-activated protein kinase kinase kinase 5 (Homo sapiens) (Q99683 whole entry): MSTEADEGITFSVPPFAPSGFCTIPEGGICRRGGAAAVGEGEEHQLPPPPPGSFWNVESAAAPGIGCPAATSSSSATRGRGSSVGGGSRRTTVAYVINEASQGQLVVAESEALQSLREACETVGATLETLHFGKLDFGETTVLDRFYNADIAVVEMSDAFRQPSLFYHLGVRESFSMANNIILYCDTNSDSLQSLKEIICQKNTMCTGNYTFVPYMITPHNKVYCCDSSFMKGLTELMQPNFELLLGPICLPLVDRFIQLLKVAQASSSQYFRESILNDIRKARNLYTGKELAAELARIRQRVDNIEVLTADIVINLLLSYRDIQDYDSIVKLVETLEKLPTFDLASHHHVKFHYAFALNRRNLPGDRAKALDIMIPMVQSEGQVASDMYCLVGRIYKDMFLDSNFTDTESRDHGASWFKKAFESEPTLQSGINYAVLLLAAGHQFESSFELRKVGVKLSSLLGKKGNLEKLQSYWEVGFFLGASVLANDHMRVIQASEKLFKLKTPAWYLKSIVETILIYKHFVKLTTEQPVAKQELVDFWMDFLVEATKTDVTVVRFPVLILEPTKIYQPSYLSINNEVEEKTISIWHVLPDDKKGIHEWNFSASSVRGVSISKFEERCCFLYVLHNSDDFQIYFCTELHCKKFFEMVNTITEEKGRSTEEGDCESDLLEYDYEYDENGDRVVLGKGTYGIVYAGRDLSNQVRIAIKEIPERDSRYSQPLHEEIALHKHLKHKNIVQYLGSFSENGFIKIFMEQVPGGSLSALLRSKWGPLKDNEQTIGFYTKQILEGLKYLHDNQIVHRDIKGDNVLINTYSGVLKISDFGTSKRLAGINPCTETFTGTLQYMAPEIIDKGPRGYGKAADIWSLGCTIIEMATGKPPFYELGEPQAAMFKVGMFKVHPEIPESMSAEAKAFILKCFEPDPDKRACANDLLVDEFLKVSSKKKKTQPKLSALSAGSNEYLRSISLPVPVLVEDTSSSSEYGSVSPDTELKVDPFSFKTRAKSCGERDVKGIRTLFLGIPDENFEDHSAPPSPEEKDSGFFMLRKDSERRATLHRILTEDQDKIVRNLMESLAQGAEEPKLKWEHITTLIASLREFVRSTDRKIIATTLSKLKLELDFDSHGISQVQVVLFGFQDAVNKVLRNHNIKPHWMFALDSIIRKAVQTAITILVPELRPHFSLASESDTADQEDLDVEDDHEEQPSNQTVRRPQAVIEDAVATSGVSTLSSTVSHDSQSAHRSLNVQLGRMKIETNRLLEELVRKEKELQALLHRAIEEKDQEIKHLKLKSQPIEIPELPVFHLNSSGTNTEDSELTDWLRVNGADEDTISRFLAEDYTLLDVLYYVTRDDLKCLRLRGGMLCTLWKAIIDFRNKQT
Chain of Serine/threonine-protein kinase N2 (Homo sapiens) (Q16513 whole entry, looked up): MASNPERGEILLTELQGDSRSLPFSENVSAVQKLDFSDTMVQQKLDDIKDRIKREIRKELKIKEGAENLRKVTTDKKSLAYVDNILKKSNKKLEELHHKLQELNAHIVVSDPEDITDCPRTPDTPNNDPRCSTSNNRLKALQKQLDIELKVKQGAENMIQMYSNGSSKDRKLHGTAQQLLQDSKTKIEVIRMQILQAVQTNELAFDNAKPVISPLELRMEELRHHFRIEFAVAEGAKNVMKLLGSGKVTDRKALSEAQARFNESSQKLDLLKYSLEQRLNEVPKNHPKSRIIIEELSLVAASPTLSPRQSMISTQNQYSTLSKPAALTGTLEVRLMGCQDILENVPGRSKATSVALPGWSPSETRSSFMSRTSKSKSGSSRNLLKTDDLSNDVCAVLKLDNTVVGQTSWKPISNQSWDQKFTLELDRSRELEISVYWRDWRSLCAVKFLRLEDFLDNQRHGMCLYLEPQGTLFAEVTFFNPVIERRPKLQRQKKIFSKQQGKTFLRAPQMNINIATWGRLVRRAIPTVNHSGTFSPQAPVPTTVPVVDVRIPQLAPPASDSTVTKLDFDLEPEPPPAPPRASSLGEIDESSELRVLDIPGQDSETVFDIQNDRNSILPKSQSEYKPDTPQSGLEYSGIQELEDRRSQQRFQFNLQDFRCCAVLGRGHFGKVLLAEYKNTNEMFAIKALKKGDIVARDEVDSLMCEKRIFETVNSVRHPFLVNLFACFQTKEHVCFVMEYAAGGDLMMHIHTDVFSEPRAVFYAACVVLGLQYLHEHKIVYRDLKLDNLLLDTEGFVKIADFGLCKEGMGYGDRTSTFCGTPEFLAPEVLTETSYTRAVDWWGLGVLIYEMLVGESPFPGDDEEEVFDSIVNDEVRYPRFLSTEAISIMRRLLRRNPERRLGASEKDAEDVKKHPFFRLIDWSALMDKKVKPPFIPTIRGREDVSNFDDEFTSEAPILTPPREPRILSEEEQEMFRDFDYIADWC
Chain of Mitogen-activated protein kinase 3 (Homo sapiens) (P27361 whole entry): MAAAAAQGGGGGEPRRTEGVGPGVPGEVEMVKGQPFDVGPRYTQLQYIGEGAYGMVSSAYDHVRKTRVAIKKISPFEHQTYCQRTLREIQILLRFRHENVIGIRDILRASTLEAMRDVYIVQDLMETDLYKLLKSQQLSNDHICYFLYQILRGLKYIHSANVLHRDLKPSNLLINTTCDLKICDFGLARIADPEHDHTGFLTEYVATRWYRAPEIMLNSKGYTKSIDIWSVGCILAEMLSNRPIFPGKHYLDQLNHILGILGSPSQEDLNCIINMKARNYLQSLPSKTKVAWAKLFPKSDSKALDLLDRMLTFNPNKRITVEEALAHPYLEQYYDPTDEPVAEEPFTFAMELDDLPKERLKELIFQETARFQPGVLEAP
Chain of Interleukin-1 receptor-associated kinase 4 (Homo sapiens) (Q9NWZ3 whole entry): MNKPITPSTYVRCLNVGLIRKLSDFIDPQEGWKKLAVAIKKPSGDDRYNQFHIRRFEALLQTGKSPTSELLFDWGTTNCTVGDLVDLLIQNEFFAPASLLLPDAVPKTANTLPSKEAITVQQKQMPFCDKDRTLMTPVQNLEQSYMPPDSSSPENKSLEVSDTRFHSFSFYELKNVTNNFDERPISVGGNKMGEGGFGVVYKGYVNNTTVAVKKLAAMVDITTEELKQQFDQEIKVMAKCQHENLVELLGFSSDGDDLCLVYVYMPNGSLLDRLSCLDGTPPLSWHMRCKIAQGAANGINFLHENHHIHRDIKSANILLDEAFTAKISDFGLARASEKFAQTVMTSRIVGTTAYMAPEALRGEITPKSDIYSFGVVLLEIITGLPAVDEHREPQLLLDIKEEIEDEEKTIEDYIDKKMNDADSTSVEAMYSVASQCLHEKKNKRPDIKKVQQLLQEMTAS

Cmax [1]: 30.1 µM
Activity [2]: 75%
Activity [3]: 19%
Activity [4]: 67%
Activity [5]: 75%
Activity [6]: 69%
Activity [7]: 71%
Activity [8]: 77%
Activity [9]: 6%
Activity [10]: 77%
Activity [11]: 80%
Activity [12]: 85%
Activity [13]: 82%
Activity [14]: 111%
Activity [15]: 73%
Activity [16]: 78%
inhibition [17]: 93%
inhibition [18]: 94%
IC50 [19]: 15.8 µM
IC50 [20]: 0.711 µM
SMILES: N#Cc1cnc(Nc2cc(NC[C@H]3CNCCO3)c(C(F)(F)F)cn2)cn1 [SRA-737]
Activity (HT-29): Active
Activity (Mus musculus [21]): Active
Activity (Mus musculus [22]): Active
Activity [23]: Toxic
